Mdm2-MdmX inh: human Mdm2/MdmX binding inhibition. SaOS-2 split-luciferase Mdm2/MdmX complementation, luminescence. O15151+Q00987. inhibition, % at 8 µM. 330,000 compounds, 3% hits. AID 485346;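 active means inhibition of at least 50% at 8 µM in the primary screen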
Target sequence (O15151 whole entry, looked up): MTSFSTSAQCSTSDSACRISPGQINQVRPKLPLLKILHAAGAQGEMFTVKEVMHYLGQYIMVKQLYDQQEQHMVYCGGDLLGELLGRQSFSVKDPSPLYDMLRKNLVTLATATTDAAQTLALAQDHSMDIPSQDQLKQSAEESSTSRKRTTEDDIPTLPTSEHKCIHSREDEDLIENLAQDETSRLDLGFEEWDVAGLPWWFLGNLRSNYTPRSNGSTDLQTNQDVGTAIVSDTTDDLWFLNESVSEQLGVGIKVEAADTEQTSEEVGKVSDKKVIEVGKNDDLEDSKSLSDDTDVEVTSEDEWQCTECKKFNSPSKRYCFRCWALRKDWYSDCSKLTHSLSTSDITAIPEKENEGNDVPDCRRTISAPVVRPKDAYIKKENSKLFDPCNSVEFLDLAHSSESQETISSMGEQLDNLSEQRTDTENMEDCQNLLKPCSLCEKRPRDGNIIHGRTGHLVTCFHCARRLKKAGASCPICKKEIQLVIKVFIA
Target sequence (Q00987 whole entry, looked up): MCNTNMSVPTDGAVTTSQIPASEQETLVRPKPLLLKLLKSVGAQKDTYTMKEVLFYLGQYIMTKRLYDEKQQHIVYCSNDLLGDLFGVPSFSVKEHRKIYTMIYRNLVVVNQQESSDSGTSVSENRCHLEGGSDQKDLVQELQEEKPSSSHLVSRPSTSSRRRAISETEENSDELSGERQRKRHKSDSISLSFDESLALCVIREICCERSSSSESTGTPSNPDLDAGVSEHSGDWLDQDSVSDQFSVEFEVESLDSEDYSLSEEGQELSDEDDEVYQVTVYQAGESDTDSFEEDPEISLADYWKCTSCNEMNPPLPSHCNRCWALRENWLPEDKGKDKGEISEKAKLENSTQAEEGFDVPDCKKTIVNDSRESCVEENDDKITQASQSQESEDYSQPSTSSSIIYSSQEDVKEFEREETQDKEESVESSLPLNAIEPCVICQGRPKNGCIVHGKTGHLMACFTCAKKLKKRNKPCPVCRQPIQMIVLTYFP
T cruzi repl: blocks replication of Trypanosoma cruzi; 300,000 compounds, 1.4% hits; T. cruzi beta-gal in NIH3T3, luminescence, 90 h; inhibition, % (no concentration beside the values);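 active means mean inhibition across valid replicates above about 55%, limit read from the data; inconclusive means mean below that limit but half or more replicates reach it; inactive means mean below it, under half of replicates reach it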;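 further: signal also drops with host cell toxicity which is not excluded here; 0% = plate median of DMSO wells and 100% = zero luminescence signal; higher percent means less beta-gal luminescence so fewer parasites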
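assay system = mouse NIH/3T3 fibroblasts infected with β-gal-expressing T. cruzi Tulahuen C4 | input = 5,000 NIH/3T3 host cells per well | buffer or medium = DMEM plus 2% FBS | timing = 3 h host attachment, then at least 90 h co-culture | measured by = GalScreen luminescence, 60 min | evaluation = luminescence reflecting intracellular parasite burden, expressed as percent inhibition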
aSyn 5UTR inh: MLPCN primary screen, SNCA 5' untranslated region; alpha-synuclein 5'UTR reporter, inhibitor activity; inhibition, % (tested at 7.5 µM); 300,000 compounds, 0.82% hits; AID 1813; in the data active means inhibition above about 60%; inconclusive means no clear call, values can overlap the other calls;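 further: H4 neuroglioblastoma cells stably carrying SNCA 5'UTR luciferase fusion; 0% = DMSO wells and 100% = positive control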
CSC inhib: cancer stem cell inhibition | cancer stem cell-like cells viability, luminescence | inhibition, % at 7.5 µM | 300,000 compounds, 1.1% hits | AID 2717; in the data active means inhibition above about 75%; inconclusive means no clear call, values can overlap the other calls; tested in HMLE shEcad cells
SKKanGAS inh: SKKanGAS growth inhibition. inhibition, % at 7.5 µM. AID 1662. 300,000 compounds, 1.3% hits. S. pyogenes SKKanGAS, kanamycin growth, BacTiter-Glo, 6 h;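 active means mean replicate score, as percent of positive control median, at least 50; inconclusive means mean below 50 but one replicate at or above 50; inactive means mean and every replicate below 50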;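 further: strain carries kanamycin resistance gene driven by streptokinase promoter and grows in 40 µg/ml kanamycin; loss of luminescence reflects streptokinase promoter inhibition or plain growth inhibition; 0% = median of DMSO wells and 100% = positive control at its reference dose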
Mdm2-MdmX conf: human Mdm2/MdmX binding inhibition, confirmed | inhibition, % at 8 µM | 10,000 compounds, 55% hits | luminescent assay | shares compounds with Mdm2-MdmX inh | AID 489028; in the data active means inhibition above about 40%
Full FLuc ctr: full-length luciferase inhibition in Mdm2/MdmX counter-screen; shares compounds with Mdm2-MdmX inh; SaOS-2 full-length luciferase counterscreen, luminescence; inhibition, % at 8 µM; 6,200 compounds, 77% hits;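 active means mean inhibition at 8 µM reaching about 37%, which flags the compound as non-specific, limit read from the data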;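 further: p53-null SaOS-2 cells with luciferase driven by a doxycycline-inducible promoter; compound on cells about two nights before reading with doxycycline added after day one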
Active calls of the source: *; ? = inconclusive; · = no result shown. Hits are enriched below; roughly 5.4% of the tested compounds scored in any of these assays.

SMILES	Mdm2-MdmX inh	T cruzi repl	aSyn 5UTR inh	CSC inhib	SKKanGAS inh	Mdm2-MdmX conf	Full FLuc ctr
O=c1c(Cl)cc(Cl)nn1-c1ccccc1	55*	11	-27	59	0	28	·
Cc1sc2nc(-c3ccccn3)[nH]c(=O)c2c1-c1ccccc1	57*	·	·	21	80*	31	·
Cc1cc(C)c2sc(N(CCCN(C)C)C(=O)c3ccc(S(=O)(=O)N4CCCc5ccccc54)cc3)nc2c1	99*	60*	-1	101*	26	57*	73*
COc1ccc(-c2csc(NC(=S)NC(=O)c3ccccc3)n2)cc1Br	56*	40	9	·	-5	38	85*
O=c1[nH]c(SCc2ccccc2Cl)nc2c1CCC2	-19	2	-10	-12	-4	·	·
CC(c1ccccc1)N(C)C(=O)CSc1nnc(C2CC2)n1C1CC1 (configuration not stated)	5	·	·	·	·	·	·
O=C(COC(=O)C12CC3CC(CC(C3)C1)C2)Nc1nc2c(F)c(F)c(F)cc2s1	58*	6	-10	·	29	14	·
O=C(Nc1nc2cc3c(cc2s1)OCO3)C1=COCCO1	52*	-2	95*	48	16	28	·
CCS(=O)(=O)N1CCN(C(C)CCc2ccccc2)CC1 (configuration not stated)	6	17	-9	-3	1	·	·
C=CCn1c(=O)[nH]c2cc(C(=O)N3CC=C(c4ccccc4)CC3)ccc2c1=O	-7	-4	8	1	-12	·	·
CC(C)(C)OC(=O)C[C@@H]1C/C=C\C[C@@H](CC(=O)N(CCO)Cc2ccccc2)C(=O)NC[C@@H](c2ccccc2)OC1=O	0	·	·	·	·	·	·
Cc1ccc2nc(Cl)c(C3CC(c4cccs4)=NN3C(=O)CCC(=O)O)cc2c1 (configuration not stated)	-13	-3	9	-10	5	·	·
O=c1c2cc(Cl)cc(Cl)c2nc2n1CCC2	6	-6	12	-9	4	·	·
Cc1cc2ccccn2c1C(=O)c1ccc([N+](=O)[O-])o1	64*	74*	-147	?	9	26	·
Cc1ccc(-c2cc(C(=O)N3CCCc4ccccc43)no2)cc1	-91	5	-150	6	-25	·	·
Cc1cccc(OCC(=O)Nc2ccc(NC(=O)c3ccco3)cc2)c1	13	-4	-67	·	3	·	·
O=C(Nc1ccc([N+](=O)[O-])cc1)C(Cc1ccccc1)N1C(=O)c2cccc3cccc(c23)C1=O (configuration not stated)	63*	18	?	26	4	35	·
CC1(C)[C@@H](O)CC[C@]2(C)[C@H]3C(=O)C=C4[C@@H]5C[C@@](C)(C(=O)O)CC[C@]5(C)CC[C@@]4(C)[C@]3(C)CC[C@@H]12	3	-6	-18	-5	15	·	·
CCOC(=O)N1CCN(S(=O)(=O)c2ccc(C(=O)Nc3sc4c(c3C(=O)OC)CCN(C)C4)cc2)CC1	100*	38	15	16	-1	38	·
CCOc1ccccc1N(CC(=O)Nc1ccc(S(=O)(=O)N2CCOCC2)cc1)S(=O)(=O)c1ccc(Cl)cc1	27	?	14	4	16	·	·
Oc1ccc(CNc2ccccc2F)c2cccnc12	89*	20	87*	·	5	85*	31
CNC(=O)c1c(O)c2cccc3c2n(c1=O)CCC3	75*	-7	-13	·	-1	84*	47*
CCOC(=O)CCc1nc2ccccc2[nH]1	-6	-8	-6	-4	1	·	·
C(=N\Nc1nc(Nc2ccccc2)nc(Nc2ccccc2)n1)/c1cccnc1	72*	43	-23	·	?	51*	81*
O=C(Nc1nccs1)c1ccc(COc2ccc(F)cc2)o1	-56	-17	-97	26	4	·	·
CC(C)[C@H](CO)Nc1nc(NCc2ccc(S(N)(=O)=O)cc2)c2ncn(C(C)C)c2n1	79*	-1	8	-4	0	64*	51*
COc1cccc(NC(=O)C2CCN(C(=O)NC3CCCCC3)CC2)c1	-19	-7	-14	·	17	·	·
O=S(=O)(C/C(=C/CO)S(=O)(=O)c1ccccc1)c1ccccc1	89*	62*	-71	3	3	96*	51*
Cc1cc(S(=O)(=O)N2CCOCC2)ccc1OCC(=O)NCCN1CCOCC1	-9	-2	-4	-18	-11	·	·

Compound activity from PubChem BioAssay.
